Measured values of several laboratories.
Sample: plasma

`CCOC(=O)[C@@]12C[C@@H]1[C@@H](n1ccc3c(NC)nc(C#Cc4ccc(Cl)s4)nc31)[C@H](O)[C@@H]2O` has an AUC(0-inf) of 31.1 ng·h/mL (male Sprague-Dawley rat; intravenous; 0.5 mg/kg).
For `C=CC(=O)N1CC2CC(n3nc(-c4ccc(C(=O)Nc5ccccn5)cc4)c4c(N)ncnc43)CC2C1` (centres unmarked), the AUC(0-t) was 80700 ng·h/mL (male Wistar rat; oral; 300 mg/kg).
`COc1cc2c3c(n(CCCN4CCOCC4)c(=O)c2cc1OC)-c1cc2c(cc1C3=O)OCO2` has an AUC(0-inf) of 806 ng·h/mL (female Fischer 344 rat; intravenous; 24 mg/m²; single dose).
`CCc1cc(C(=O)NC)c2nccc(N3CCc4c(cc(Cn5ccnc5)cc4-c4cn(C)nc4C(F)(F)F)C3=O)c2c1` gave an AUC(0-t) of 37200 ng·h/mL (male Sprague-Dawley rat; oral; 100 mg/kg; single dose).
`Cl.Clc1ccc2c(c1)nc(N1CCNCC1)n2Cc1ccccc1` has an AUC of 1.5 µM·h (rat; oral; 5 mg/kg).
`N#Cc1[nH]nnc1-c1csc(-c2ccc(Cl)cc2)n1` has an AUC of 18300 ng·h/mL (male Sprague-Dawley rat; oral; 10 mg/kg).
`CCNC(=O)c1nc(-c2ccc3[nH]c(-c4nc(C)no4)cc3c2)c(C)[nH]1` has an AUC of 10.3 µM·h (Sprague-Dawley rat; oral; 10 mg/kg).
For `CC[C@H](C)[C@H](NC(=O)[C@H](Cc1ccccc1)NC(=O)[C@H](CCC(=O)O)NC(=O)[C@H](CCCNC(=N)N)NC(=O)[C@H](C)NC(=O)[C@H](C)NC(=O)[C@H](CCC(N)=O)NC(=O)[C@H](CCC(=O)O)NC(=O)[C@H](CCC(=O)O)NC(=O)[C@H](CC(C)C)NC(=O)[C@H](Cc1ccc(O)cc1)NC(=O)[C@H](CO)NC(=O)[C@H](CO)NC(=O)[C@@H](NC(=O)[C@H](CC(=O)O)NC(=O)[C@H](CO)NC(=O)[C@@H](NC(=O)[C@H](Cc1ccccc1)NC(=O)[C@@H](NC(=O)CNC(=O)[C@H](CCC(=O)O)NC(=O)[C@H](C)NC(=O)CCc1c[nH]cn1)[C@@H](C)O)[C@@H](C)O)C(C)C)C(=O)N[C@@H](C)C(=O)N[C@@H](Cc1c[nH]c2ccccc12)C(=O)N[C@@H](CC(C)C)C(=O)N[C@H](C(=O)N[C@@H](CCCNC(=N)N)C(=O)NCC(=O)N[C@@H](CCCNC(=N)N)C(=O)N[C@@H](CCCCNC(=O)COCCOCCNC(=O)COCCOCCNC(=O)CC[C@H](NC(=O)CCCCCCCCCCCCCCCCC(=O)O)C(=O)O)C(=O)O)C(C)C`, the AUC was 1.98 µM·h (rat; subcutaneous; 20 nmol/kg).
With `Cc1noc(-c2cc3cc(-c4nc(C(=O)NCc5ccncc5)[nH]c4C)ccc3[nH]2)n1` the AUC was 11.1 µM·h (Sprague-Dawley rat; oral; 10 mg/kg).
For `N#Cc1[nH]nnc1-c1cccc(-c2cc(F)cc(C(F)(F)F)c2)c1`, the AUC was 68200 ng·h/mL (male Sprague-Dawley rat; oral; 10 mg/kg).
The AUC of `N#Cc1ccc(Nc2nc(N)cc(Oc3c(F)cc(-c4ccc(C#N)cc4)cc3F)n2)cc1` is reported as 308 ng·h/mL (Sprague-Dawley rat; intravenous; 1 mg/kg).
